Measured values published in ChEMBL document CHEMBL2311311, “Synthesis and in vitro activity of 1,2,4-triazole-ciprofloxacin hybrids against drug-susceptible and drug-resistant bacteria” (Eur J Med Chem, 2013).
≈ marks a conversion by molar mass, not a printed value.

Legend:
Type in all cases: functional
Micrococcus luteus = test: Antimicrobial activity against Micrococcus luteus ATCC 10240 by broth microdilution method
Procedure, shortened: (§1)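 Inocula were saline (0.85% NaCl) suspensions at 0.5 McFarland (150 × 10⁶ CFU/mL). Compounds were first screened by agar dilution on Mueller-Hinton agar, and active ones then went to broth microdilution. MIC is the lowest concentration inhibiting growth. The negative control was medium containing DMSO at the final concentration, without compound.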

Bacillus cereus = test: Antimicrobial activity against Bacillus cereus ATCC 10876 by broth microdilution method; procedure, shortened: as §1
Bacillus subtilis = test: Antimicrobial activity against Bacillus subtilis ATCC 6633 by broth microdilution method; procedure, shortened: as §1
[1] = system: Staphylococcus epidermidis; test: Antimicrobial activity against Staphylococcus epidermidis ATCC 12228 by broth microdilution method; procedure, shortened: as §1
Staphylococcus aureus [2] = test: Antimicrobial activity against Staphylococcus aureus ATCC 25923 by broth microdilution method; procedure, shortened: as §1
Staphylococcus aureus [3] = test: Ratio of MBC to MIC for methicillin-resistant Staphylococcus aureus 14001 by broth microdilution method
Procedure, shortened: (§2)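 Inoculum in sterile saline (0.85% NaCl), adjusted to 0.5 McFarland (150 × 10⁶ CFU/mL). Compounds first screened by agar dilution on Mueller-Hinton agar, then titrated by broth microdilution. Medium with DMSO at the final concentration and no compound served as negative control. MIC is the lowest concentration inhibiting growth. MBC is the lowest concentration giving >99.9% reduction in CFU of the initial inoculum.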

Staphylococcus aureus [4] = test: Antimicrobial activity against methicillin-resistant Staphylococcus aureus 14001 by broth microdilution method; procedure, shortened: as §2
Proteus mirabilis = test: Antimicrobial activity against Proteus mirabilis ATCC 12453 by broth microdilution method; procedure, shortened: as §1
Pseudomonas aeruginosa = test: Antimicrobial activity against Pseudomonas aeruginosa ATCC 9027 by broth microdilution method; procedure, shortened: as §1
Escherichia coli = test: Antimicrobial activity against Escherichia coli ATCC 25922 by broth microdilution method; procedure, shortened: as §1

| Compound | MIC (Micrococcus luteus) [µM] | MIC (Bacillus cereus) [µM] | MIC (Bacillus subtilis) [µM] | MIC [1] [µM] | MIC (Staphylococcus aureus [2]) [µM] | Ratio (Staphylococcus aureus [3]) | MBC (Staphylococcus aureus [4]) [µM] | MIC (Staphylococcus aureus [4]) [µM] | MIC (Proteus mirabilis) [µM] | MIC (Pseudomonas aeruginosa) [µM] | MIC (Escherichia coli) [µM] |
| --- | --- | --- | --- | --- | --- | --- | --- | --- | --- | --- | --- |
| COc1ccc(-n2c(-c3cccc(Cl)c3)nn(CN3CCN(c4cc5c(cc4F)c(=O)c(C(=O)O)cn5C4CC4)CC3)c2=S)cc1 | 2.95 (≈ 1.95 µg/mL) | 0.36 (≈ 0.238 µg/mL) | 0.09 (≈ 0.0595 µg/mL) | 1.48 (≈ 0.979 µg/mL) | 1.48 (≈ 0.979 µg/mL) | 1 | 0.74 (≈ 0.489 µg/mL) | 0.74 (≈ 0.489 µg/mL) | 0.023 (≈ 0.0152 µg/mL) | 0.36 (≈ 0.238 µg/mL) | 0.023 (≈ 0.0152 µg/mL) |
| O=C(O)c1cn(C2CC2)c2cc(N3CCN(Cn4nc(-c5cccc(Cl)c5)n(-c5ccc(Br)cc5)c4=S)CC3)c(F)cc2c1=O | 10.1 (≈ 7.17 µg/mL) | 1.38 (≈ 0.98 µg/mL) | 0.34 (≈ 0.241 µg/mL) | 5.51 (≈ 3.91 µg/mL) | 5.51 (≈ 3.91 µg/mL) | 2 | 5.51 (≈ 3.91 µg/mL) | 2.76 (≈ 1.96 µg/mL) | 0.17 (≈ 0.121 µg/mL) | 1.38 (≈ 0.98 µg/mL) | 0.084 (≈ 0.0596 µg/mL) |
| O=C(O)c1cn(C2CC2)c2cc(N3CCN(Cn4nc(-c5cccc(Cl)c5)n(-c5cccc(I)c5)c4=S)CC3)c(F)cc2c1=O | 2.58 (≈ 1.95 µg/mL) | 0.16 (≈ 0.121 µg/mL) | 0.04 (≈ 0.0303 µg/mL) | 1.29 (≈ 0.977 µg/mL) | 1.29 (≈ 0.977 µg/mL) | 8 | 5.16 (≈ 3.91 µg/mL) | 0.64 (≈ 0.484 µg/mL) | 0.04 (≈ 0.0303 µg/mL) | 0.16 (≈ 0.121 µg/mL) | 0.02 (≈ 0.0151 µg/mL) |
| O=C(O)c1cn(C2CC2)c2cc(N3CCN(Cn4nc(-c5cccc(Cl)c5)n(-c5ccc(I)cc5)c4=S)CC3)c(F)cc2c1=O | 10.3 (≈ 7.8 µg/mL) | 1.29 (≈ 0.977 µg/mL) | 0.32 (≈ 0.242 µg/mL) | 5.16 (≈ 3.91 µg/mL) | 5.16 (≈ 3.91 µg/mL) | 2 | 5.16 (≈ 3.91 µg/mL) | 2.58 (≈ 1.95 µg/mL) | 0.16 (≈ 0.121 µg/mL) | 1.29 (≈ 0.977 µg/mL) | 0.08 (≈ 0.0606 µg/mL) |
| O=C(O)c1cn(C2CC2)c2cc(N3CCN(Cn4nc(-c5cccc(Cl)c5)n(-c5ccc(F)cc5F)c4=S)CC3)c(F)cc2c1=O | 2.92 (≈ 1.95 µg/mL) | 0.18 (≈ 0.12 µg/mL) | 0.09 (≈ 0.06 µg/mL) | 0.73 (≈ 0.487 µg/mL) | 0.73 (≈ 0.487 µg/mL) | 1 | 0.73 (≈ 0.487 µg/mL) | 0.73 (≈ 0.487 µg/mL) | 0.022 (≈ 0.0147 µg/mL) | 0.36 (≈ 0.24 µg/mL) | 0.022 (≈ 0.0147 µg/mL) |
| O=C(O)c1cn(C2CC2)c2cc(N3CCN(Cn4nc(-c5cccc(Cl)c5)n(-c5ccc(Cl)cc5Cl)c4=S)CC3)c(F)cc2c1=O | 2.78 (≈ 1.95 µg/mL) | 0.17 (≈ 0.119 µg/mL) | 0.043 (≈ 0.0301 µg/mL) | 0.7 (≈ 0.49 µg/mL) | 1.4 (≈ 0.98 µg/mL) | 64 | 44.6 (≈ 31.2 µg/mL) | 0.7 (≈ 0.49 µg/mL) | 0.043 (≈ 0.0301 µg/mL) | 0.17 (≈ 0.119 µg/mL) | 0.043 (≈ 0.0301 µg/mL) |
| O=C(O)c1cn(C2CC2)c2cc(N3CCN(Cn4nc(-c5cccc(Cl)c5)n(-c5cc(Cl)cc(Cl)c5)c4=S)CC3)c(F)cc2c1=O | 44.6 (≈ 31.2 µg/mL) | 5.58 (≈ 3.91 µg/mL) | 1.4 (≈ 0.98 µg/mL) | 22.3 (≈ 15.6 µg/mL) | 22.3 (≈ 15.6 µg/mL) | 2 | 44.6 (≈ 31.2 µg/mL) | 22.3 (≈ 15.6 µg/mL) | 0.7 (≈ 0.49 µg/mL) | 11.2 (≈ 7.81 µg/mL) | 0.7 (≈ 0.49 µg/mL) |
| Cn1c(-c2cccc(Cl)c2)nn(CN2CCN(c3cc4c(cc3F)c(=O)c(C(=O)O)cn4C3CC3)CC2)c1=S | 1.72 (≈ 0.979 µg/mL) | 0.21 (≈ 0.12 µg/mL) | 0.053 (≈ 0.0302 µg/mL) | 0.86 (≈ 0.489 µg/mL) | 0.86 (≈ 0.489 µg/mL) | 2 | 0.86 (≈ 0.489 µg/mL) | 0.42 (≈ 0.239 µg/mL) | 0.053 (≈ 0.0302 µg/mL) | 0.1 (≈ 0.0569 µg/mL) | 0.053 (≈ 0.0302 µg/mL) |
| O=C(O)c1cn(C2CC2)c2cc(N3CCNCC3)c(F)cc2c1=O [CIPROFLOXACIN] | 5.88 (≈ 1.95 µg/mL) | 0.36 (≈ 0.119 µg/mL) | 0.09 (≈ 0.0298 µg/mL) | 1.48 (≈ 0.49 µg/mL) | 2.96 (≈ 0.981 µg/mL) | 4 | 5.92 (≈ 1.96 µg/mL) | 1.48 (≈ 0.49 µg/mL) | 0.045 (≈ 0.0149 µg/mL) | 0.72 (≈ 0.239 µg/mL) | 0.024 (≈ 0.00795 µg/mL) |
| CN[C@H](CC(C)C)C(=O)N[C@H]1C(=O)N[C@@H](CC(N)=O)C(=O)N[C@H]2C(=O)N[C@H]3C(=O)N[C@H](C(=O)N[C@H](C(=O)O)c4cc(O)cc(O)c4-c4cc3ccc4O)[C@H](O)c3ccc(c(Cl)c3)Oc3cc2cc(c3O[C@@H]2O[C@H](CO)[C@@H](O)[C@H](O)[C@H]2O[C@H]2C[C@](C)(N)[C@H](O)[C@H](C)O2)Oc2ccc(cc2Cl)[C@H]1O [VANCOMYCIN] | – | – | – | – | – | – | 2.7 (≈ 3.91 µg/mL) | 0.68 (≈ 0.986 µg/mL) | – | – | – |
